Test results as given in article PMC4521672 (OncoTargets and therapy, 2015).
Several values for one entry are separate records, joined by “and”; a condition that tells them apart may be missing. Equal entries are not always repeated.

Experiments:
GSTA1 (GST-α) = molecular target: T1, GSTA1 (GST-α) (Homo sapiens, UniProt P08263); experiment: GST activity assay; assay type: biochemical; conditions: read-out: IC50 for inhibition of formation of the CDNB-GSH conjugate in the presence of GST-α; GSTA1 5 μg/mL, pH 6.8, absorption at 355 nm
T1 sequence (P08263 1-222): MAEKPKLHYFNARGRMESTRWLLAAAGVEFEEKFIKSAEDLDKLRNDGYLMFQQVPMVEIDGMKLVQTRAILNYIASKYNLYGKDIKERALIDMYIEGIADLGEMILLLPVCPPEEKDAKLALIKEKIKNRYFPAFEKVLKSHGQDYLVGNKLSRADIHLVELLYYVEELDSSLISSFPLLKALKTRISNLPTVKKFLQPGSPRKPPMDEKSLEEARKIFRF
Procedure, shortened: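 Recombinant human GSTA1 at 5 μg/mL in 0.1 M sodium phosphate, pH 6.8. GSH and CDNB were added from 2.5 mM and 7.5 mM stocks. Test compound was made as a 10 mM ethanol stock, then serially diluted to 10^-2–100 μM to compete with CDNB for conjugation to GSH. After 1–5 min, absorbance read at 355 nm, minus non-enzymatic conjugation. Triplicate runs; IC50 taken from dose–response curves.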

GSTP1 (GST-π) = GSTP1 (GST-π) (Homo sapiens, UniProt P09211); experiment: GST activity assay; assay type: biochemical; conditions: read-out: IC50 for inhibition of formation of the CDNB-GSH conjugate in the presence of GST-π; GSTP1 5 μg/mL, pH 6.8, absorption at 355 nm
C6 glioma tumor = experiment: In vivo PET imaging of C6 glioma-bearing rat; set-up: species or system Sprague–Dawley rats; conditions: dynamic PET 0-60 minutes post-injection, intravenous
Procedure, shortened: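 Male Sprague–Dawley rats (8 weeks) stereotactically inoculated in the right hemisphere with 1.0×10^5 C6 cells. Tumours grew 2 weeks to 3–5 mm, with loci confirmed by MRI. Rats were anaesthetised with isoflurane in 200 mL/min oxygen and fitted with venous and arterial catheters. Imaged on a microPET R4 scanner; one tumour-bearing and one healthy rat were scanned.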

Structure (SMILES)	IC50 (GSTA1 (GST-α))	IC50 (GSTP1 (GST-π))	Accumulation in C6 glioma tumor loci (PET) (C6 glioma tumor)
C=C(CC)C(=O)c1ccc(OCC(=O)NCCCCF)c(Cl)c1Cl [FBuEA, fluorobutyl ethacrynic amide]	17.5 µM	6.02 µM and 6 µM	
Cc1cn([C@H]2C[C@H]([18F])[C@@H](CO)O2)c(=O)[nH]c1=O [[^18F]FLT, 3′-deoxy-3′-[^18F] fluorothymidine]			tumor sites were targeted
